The source of these data is ChEMBL document CHEMBL3351942, “Rexinoids isolated from Sophora tonkinensis with a gene expression profile distinct from the synthetic rexinoid bexarotene” (J Nat Prod, 2014).

For test [1], the species on record is Homo sapiens. Briefly: Activation of PPARgamma/RXR heterodimer in human hepatoma cells assessed as increase in ANGPTL4 mRNA level at 10 uM by quantitative RT-PCR analysis. Type of test: cell-based. An outline of the steps: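 HLE human hepatoma cells (DMEM, 10% FBS, 37 °C, 5% CO2) treated with or without rosiglitazone; ANGPTL4 mRNA by SYBR green qRT-PCR, β-actin-normalized delta-delta Ct, fold vs vehicle; means ± SD of three determinants, representative of three experiments.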

Test [2] is filed under the species Homo sapiens. Briefly: Activation of RXR/VDR heterodimer in human hepatoma cells assessed as increase in CYP24A1 mRNA level at 10 uM by quantitative RT-PCR analysis. It is filed as cell-based. An outline of the steps: (§1)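 HLE hepatoma cells treated 24 h with or without VD3 (0.1 μM); CYP24A1 mRNA by SYBR green qRT-PCR normalized to β-actin (delta-delta Ct), fold over vehicle; means ± SD of three determinants, representative of three experiments.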

The species named for test [3] is Homo sapiens. Briefly: Activation of RXR/VDR heterodimer in human hepatoma cells assessed as increase in CYP24A1 mRNA level at 10 uM in presence of VDR agonist calcitriol by quantitative RT-PCR analysis. It is filed as cell-based. An outline of the steps:
as §1

Test [4] is described as follows: Activation of LXR in mouse C2C12 cells assessed as induction of LPL mRNA expression at 10 uM after 24 hrs in presence of T0901317 by quantitative RT-PCR analysis. It is filed as cell-based. An outline of the steps: (§2)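 C2C12 myoblasts grown in DMEM/10% FBS, differentiated at confluence in 2% horse serum, medium changed every other day for 5 days; myotubes treated 24 h with or without T0901317 (1 μM). Total RNA, DNase-treated, oligo(dT) RT from 0.5 μg, SYBR green qPCR; normalized to β-actin (delta-delta Ct), fold over vehicle; mean ± SD of four determinants, one of two experiments.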

A short description of test [5]: Activation of LXR in mouse C2C12 cells assessed as induction of ApoD mRNA expression at 10 uM after 24 hrs in presence of T0901317 by quantitative RT-PCR analysis. It is filed as cell-based. A digest of the protocol:
as §2

For test [6], the target named is T1, Peroxisome proliferator-activated receptor delta (Mus musculus) (UniProt P35396).
T1 sequence (whole entry): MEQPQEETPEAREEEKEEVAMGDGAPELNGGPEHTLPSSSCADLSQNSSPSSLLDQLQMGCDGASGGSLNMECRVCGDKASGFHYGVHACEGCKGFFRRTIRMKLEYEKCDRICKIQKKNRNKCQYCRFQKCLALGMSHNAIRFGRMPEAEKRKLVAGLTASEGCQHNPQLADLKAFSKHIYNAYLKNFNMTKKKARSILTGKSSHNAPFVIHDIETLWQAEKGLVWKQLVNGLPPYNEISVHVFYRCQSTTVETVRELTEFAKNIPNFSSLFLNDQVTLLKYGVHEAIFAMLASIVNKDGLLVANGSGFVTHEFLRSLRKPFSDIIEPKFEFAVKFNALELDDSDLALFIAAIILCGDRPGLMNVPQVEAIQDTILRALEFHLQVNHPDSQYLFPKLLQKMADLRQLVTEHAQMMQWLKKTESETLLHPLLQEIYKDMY
Briefly: Activation of PPARdelta in mouse C2C12 cells assessed as induction of ANGPTL4 mRNA expression at 10 uM after 24 hrs in presence of GW501516 by quantitative RT-PCR analysis. Type of test: cell-based. An outline of the steps:
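Differentiated C2C12 myotubes (2% horse serum, 5 days) exposed 24 h with or without PPARδ agonist GW501516 (1 μM). mRNA quantified by SYBR green real-time RT-PCR, normalized to β-actin by delta-delta Ct, and expressed as fold induction vs vehicle; means ± SD of four determinants from one of two independent experiments; one-way ANOVA with Bonferroni.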

The target of test [7] is T2, Retinoic acid receptor RXR-alpha (Homo sapiens) (UniProt P19793).
T2 sequence (whole entry): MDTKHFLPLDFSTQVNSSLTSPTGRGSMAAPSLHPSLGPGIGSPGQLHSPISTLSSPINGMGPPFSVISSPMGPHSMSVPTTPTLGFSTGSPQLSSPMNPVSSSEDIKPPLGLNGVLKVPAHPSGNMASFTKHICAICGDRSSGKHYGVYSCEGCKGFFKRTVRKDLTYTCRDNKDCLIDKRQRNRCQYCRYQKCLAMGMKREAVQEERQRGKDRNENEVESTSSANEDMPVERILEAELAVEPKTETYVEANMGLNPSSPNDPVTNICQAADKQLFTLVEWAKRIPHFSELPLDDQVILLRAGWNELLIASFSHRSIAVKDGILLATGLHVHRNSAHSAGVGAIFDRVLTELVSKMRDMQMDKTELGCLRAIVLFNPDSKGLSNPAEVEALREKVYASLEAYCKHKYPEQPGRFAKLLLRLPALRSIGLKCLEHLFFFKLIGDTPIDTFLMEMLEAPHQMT
Briefly: Binding affinity to RXRalpha (unknown origin) by receptor-SRC1 cofactor complex formation assay. An outline of the steps:
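Ligand-dependent binding of RXR isotype to coactivator SRC-1 in an NR cofactor kit, detected with HRP-conjugated anti-RXR antibody at OD450. The full agonist CD3254 defined 100% and vehicle 0%. Efficacy was taken as maximum B/Bmax% and potency as EC50.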

In test [8] the target is T3, Peroxisome proliferator-activated receptor delta (Homo sapiens) (UniProt Q03181).
T3 sequence (whole entry): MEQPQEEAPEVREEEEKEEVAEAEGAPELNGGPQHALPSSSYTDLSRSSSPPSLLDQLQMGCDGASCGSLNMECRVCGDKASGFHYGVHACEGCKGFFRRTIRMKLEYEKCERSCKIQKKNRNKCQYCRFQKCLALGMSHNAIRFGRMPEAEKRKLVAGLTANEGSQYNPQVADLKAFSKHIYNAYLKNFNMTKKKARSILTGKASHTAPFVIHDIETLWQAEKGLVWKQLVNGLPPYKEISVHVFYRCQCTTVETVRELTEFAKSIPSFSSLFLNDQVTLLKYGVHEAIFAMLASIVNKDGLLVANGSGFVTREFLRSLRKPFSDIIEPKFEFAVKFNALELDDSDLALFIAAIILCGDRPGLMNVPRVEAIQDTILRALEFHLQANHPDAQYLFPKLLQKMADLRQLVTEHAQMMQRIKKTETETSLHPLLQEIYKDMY
Briefly: Activation of PPARdelta (unknown origin) by receptor-CBP cofactor complex formation assay. An outline of the steps:
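Cell-free cofactor recruitment ELISA: ligand-dependent binding of PPAR isotypes to CBP, detected by HRP-conjugated anti-PPAR antibody at OD450. Full agonists GW7647 (α), GW1929 (γ), GW501516 (δ) define 100%, vehicle 0%; efficacy as maximum B/Bmax% and potency as EC50.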

Active and inactive are the calls of the source. The calls are words filed in the database; no cut-off is given here.

Turning to `CC(C)=CCc1cc([C@@H]2CC(=O)c3ccc(O)c(CC=C(C)C)c3O2)cc2c1OC(C(C)(C)O)C2` (stereo partly drawn), the outcome (in the test listed under Homo sapiens [1]; in the test filed under Homo sapiens [2]; in test [4]; in test [6]) was Active. In addition, the result (in the test listed under Homo sapiens [3]; in test [5]; in test [7]; in test [8]) was inactive.
